Tests used:
[1] = test system: A549; assay: Cytotoxicity against human A549 cells expressing wild type p53 by MTT assay; assay type: functional, cell-based
[2] = Cytotoxicity against human NSCLC-N6 cells expressing mutant p53 by MTT assay; assay type: functional, cell-based
How it was run: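 Cells grown in RPMI 1640 and seeded in 96-well plates (NSCLC-N6 at 10⁵ cells/mL). Cells exposed to drug continuously. Growth measured colorimetrically by mitochondrial reduction of MTT to formazan, with solubilized formazan read at 570 nm. Eight replicates per concentration; control growth from 8 determinations.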

[3] = Homo sapiens, A549, read-out: IC50
[4] = Homo sapiens, NSCLC-N6, read-out: IC50

Row | SMILES | IC50 [1, 3] [µM] | IC50 [2, 4] [µM] | IC50 ([1]; a549) | IC50 ([2]; nsclc-n6)
1 | COc1cc(OC)c2c(C)c(C(N)=O)oc2c1C(N)=O | 39.4 | 22.6 |  | 
2 | COc1cc(OC)c2c(C)c(C=O)oc2c1 |  |  | Not Active | Not Active
3 | COc1cc(OC)c2c(C)c(C=O)oc2c1Br | 49.5 |  |  | Not Active
4 | COc1cc(OC)c2c(C)c(C=O)oc2c1C#N |  |  | Not Active | Not Active
5 | COc1cc(OC)c2c(C)c(C=O)oc2c1C(N)=O | 63.8 | 44.4 |  | 
6 | Cc1c(C=O)oc2c(C(N)=O)c(O)cc(O)c12 | 108 | 60.8 |  | 
7 | CCOC(=O)c1oc2cc(OCc3ccccc3)cc(OCc3ccccc3)c2c1C | > 72 | > 72 |  | 
8 | Cc1c(C=O)oc2cc(OCc3ccccc3)cc(OCc3ccccc3)c12 | > 80.6 | > 80.6 |  | 
9 | CCOC(=O)c1oc2cc(O)cc(O)c2c1C | 68.6 | 65.6 |  | 
10 | Cc1c(C=O)oc2cc(O)cc(O)c12 |  |  | Not Active | Not Active
11 | CCOC(=O)c1oc2c(C(N)=O)c(OCc3ccccc3)cc(OCc3ccccc3)c2c1C | < 7.2 | < 7.2 |  | 
12 | CCOC(=O)c1oc2c(C(N)=O)c(O)cc(O)c2c1C | 24 | 32.9 |  | 
13 | CCOC(=O)c1oc2cc(OC)cc(OC)c2c1C |  |  | Not Active | Not Active
14 | CCOC(=O)c1oc2c(Br)c(OC)cc(OC)c2c1C | > 87.4 | > 87.4 |  | 
15 | CCOC(=O)c1oc2c(C#N)c(OC)cc(OC)c2c1C |  |  | Not Active | Not Active
16 | CCOC(=O)c1oc2c(C(N)=O)c(OC)cc(OC)c2c1C |  |  | Not Active | Not Active
17 | CCCNC(=O)c1oc2c(C(N)=O)c(OC)cc(OC)c2c1C | > 93.6 | > 93.6 |  | 
18 | COc1cc(OC)c2c(C)c(C(=O)NCc3ccccc3)oc2c1C(N)=O | 54.8 | > 81.4 |  | 
19 | COc1cc(OC)c2c(C)c(C(=O)Nc3ccccc3)oc2c1C(N)=O | < 9.3 | < 9.3 |  | 
20 | COc1cc(OC)c2c(C)c(C(=O)Nc3ccccn3)oc2c1C(N)=O | > 84.4 | > 84.4 |  | 
21 | COc1cc(OC)c2c(C)c(C(=O)Nc3ccncc3)oc2c1C(N)=O | < 9.3 | < 9.3 |  | 

Source: ChEMBL document CHEMBL2434874, “Synthesis and antiproliferative activity of benzofuran-based analogs of cercosporamide against non-small cell lung cancer cell lines” (Eur J Med Chem, 2013)
